Activity calls are given as the source filed them. No cut-off for these calls is given here.

Common to all, as to conditions: Chlorocebus sabaeus
Assay [1] has as its system Vero. Kind of assay: Effect on disruption of microtubules in african green monkey Vero cells at 5 ug/ml after 30 mins by immunofluorescence method. The assay is classed as functional, cell-based. The procedure, abridged: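 They were then fixed and immunostained for microtubules, and microtubule morphology was judged by immunofluorescence microscopy against DMSO-treated cells.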

Assay [2] deals with Vero. The assay is described as follows: Inhibition of Arf1 in african green monkey Vero cells expressing GBF1 QNV deleted mutant assessed as effect on change in golgi morphology at 10 ug/ml after 1 hr by immunofluorescence method. The assay is classed as cell-based.
Assay [3] relates to Vero. Kind of assay: Restoration of Arf1-GTP levels in african green monkey Vero cells expressing GBF1-M832L mutant at 10 ug/ml after 1 hr. The format is cell-based.
Assay [4] deals with Vero. The assay is described as follows: Inhibition of Arf1 in african green monkey Vero cells assessed as tubule formation from trans golgi network and endosomes before its dispersal at 10 ug/ml after 1 hr by immunofluorescence method. The format is cell-based.
Assay [5] concerns Vero. The assay is described as follows: Inhibition of GBF1 QNV deleted mutant in african green monkey Vero cells assessed as effect on change in golgi morphology at 10 uM after 1 hr by immunofluorescence method. The assay is classed as cell-based.
The subject of assay [6] is Vero. Kind of assay: Inhibition of Arf1 in african green monkey Vero cells overexpressing BIG1 assessed as punctate and diffuse distribution of medial-Golgi marker giantin from golgi at 10 ug/ml after 1 hr by immunofluorescence method. The format is cell-based.
The subject of assay [7] is Vero. The assay is described as follows: Inhibition of Arf1 in african green monkey Vero cells expressing GBF1 QNV to AAA mutant assessed as effect on change in golgi morphology at 10 ug/ml after 1 hr by immunofluorescence method. The assay is classed as cell-based.
Assay [8] concerns Vero. Kind of assay: Inhibition of Arf1 in african green monkey Vero cells assessed as punctate and diffuse distribution of cis-Golgi marker GM130 at 10 ug/ml after 1 hr by immunofluorescence method. The format is cell-based.
Assay [9] relates to Vero. Kind of assay: Inhibition of Arf1 in african green monkey Vero cells assessed as giantin positive punctate structures in contact with Sec31-positive ER exit site at 10 ug/ml after 1 hr by immunofluorescence method. The format is cell-based. The procedure, abridged: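 Vero cells given BFA 10 μg/ml or compound 10 μM for 60 min, fixed, co-stained for giantin and ER exit site marker Sec31; giantin puncta relative to ERES scored by immunofluorescence.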

The subject of assay [10] is Vero. The assay is described as follows: Inhibition of Arf1 in african green monkey Vero cells assessed as rapid COPI redistribution from golgi at 10 ug/ml after 5 mins by immunofluorescence method. The format is cell-based.
Assay [11] deals with Vero. The assay is described as follows: Inhibition of Arf1 in african green monkey Vero cells assessed as decrease in Arf1-GTP levels at 10 ug/ml after 1 hr. The assay is classed as cell-based. The procedure, abridged:
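Vero cells transduced with adenoviral Arf1-V5, alone or with GBF1-ML-HA; next day reseeded, then 45 min at 37°C with medium, BFA 10 µg/ml or compound 10 μM. Lysates pulled down with GGA3 VHS-GAT-GST on glutathione agarose, 30 min 4°C; Arf1-GTP by anti-V5 Western, band densitometry, duplicate experiments averaged.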

The subject of assay [12] is Vero. The assay is described as follows: Inhibition of Arf1 in african green monkey Vero cells assessed as rapid AP-1 dispersal from golgi membranes at 10 ug/ml after 5 mins by immunofluorescence method. The assay is classed as cell-based.
Assay [13] has as its system Vero. Kind of assay: Inhibition of Arf1 in african green monkey Vero cells assessed as punctate and diffuse distribution of medial-Golgi marker giantin at 10 ug/ml after 1 hr by immunofluorescence method. The assay is classed as cell-based.
Assay [14] concerns Vero. The assay is described as follows: Inhibition of GBF1 in african green monkey Vero cells assessed as tubule formation from trans golgi network and endosomes before its dispersal in african green monkey Vero cells at 10 uM after 1 hr by immunofluorescence method. The assay is classed as cell-based.
The test system of assay [15] is Vero. The assay is described as follows: Inhibition of Arf1 in african green monkey Vero cells assessed as inhibition of StxB-SS retrogade transport from endosomes to TGN at 10 ug/ml by immunofluorescence method. The format is cell-based.
Assay [16] has as its system Vero. The assay is described as follows: Inhibition of GBF1 QNV to AAA mutant in african green monkey Vero cells assessed as effect on change in golgi morphology at 10 uM after 1 hr by immunofluorescence method. The assay is classed as cell-based.
The test system of assay [17] is Vero. Kind of assay: Inhibition of GBF1 in african green monkey Vero cells assessed as punctate and diffuse distribution of medial-Golgi marker giantin […] at 10 uM after 1 hr by immunofluorescence method. The assay is classed as cell-based.
Assay [18] relates to Vero. The assay is described as follows: Inhibition of Arf1 in african green monkey Vero cells assessed as rapid GGA3 dispersal from trans golgi network at 10 ug/ml after 5 mins by immunofluorescence method. The format is cell-based.
The test system of assay [19] is Vero. The assay is described as follows: Induction of GBF1 in african green monkey Vero cells assessed as punctate and diffuse distribution of cis-Golgi marker GM130 from TGN at 10 uM after 1 hr by immunofluorescence method. The assay is classed as cell-based.
Assay [20] has as its system Vero. The assay is described as follows: Inhibition of Arf1 in african green monkey Vero cells expressing GBF1-M832L mutant assessed as inhibition of StxB-SS retrogade transport from endosomes to TGN in african green monkey Vero cells at 10 ug/ml by immunofluorescence method. The assay is classed as cell-based.
Assay [21] deals with Vero. Kind of assay: Inhibition of GBF1 in african green monkey Vero cells assessed as inhibition of StxB-SS retrogade transport from endosomes to TGN at 10 uM by immunofluorescence method. The assay is classed as cell-based.

In the case of `COC(=O)Nc1nc2cc(C(=O)c3cccs3)ccc2[nH]1`, the result in the assay with Vero [1] was Active.
With `C[C@H]1CCC/C=C/[C@@H]2C[C@H](O)C[C@H]2[C@H](O)/C=C/C(=O)O1`, the inhibition entry in the assay on Vero [2], in the assay with Vero [6], in the assay on Vero [7], in the assay with Vero [14] and with Vero [20] was “inactive” in each case. In addition, in the assay on Vero [3], the outcome was inactive. Also, the inhibition entry with Vero [4], with Vero [5], in the assay on Vero [8], in the assay on Vero [9], with Vero [10] and in the assay with Vero [11] was “Active” each time. The inhibition entry in the assay on Vero [12], in the assay with Vero [13], in the assay on Vero [15], in the assay on Vero [16], in the assay on Vero [17] and in the assay on Vero [18] was “Active” each time. The inhibition result with Vero [21] is “Active”. For the same compound, the result in the assay on Vero [19] was Active.

The record behind these values is ChEMBL document CHEMBL1255381, “Golgicide A reveals essential roles for GBF1 in Golgi assembly and function” (Nat Chem Biol, 2009).
